Activity data for 40 molecules are collected here from ChEMBL document CHEMBL5150051, “Identification and Characterization of a Novel Indoleamine 2,3-Dioxygenase 1 Protein Degrader for Glioblastoma” (J Med Chem, 2022).

Chain of von Hippel-Lindau disease tumor suppressor/Indoleamine 2,3-dioxygenase 1 (Homo sapiens) (P14902 whole entry, looked up): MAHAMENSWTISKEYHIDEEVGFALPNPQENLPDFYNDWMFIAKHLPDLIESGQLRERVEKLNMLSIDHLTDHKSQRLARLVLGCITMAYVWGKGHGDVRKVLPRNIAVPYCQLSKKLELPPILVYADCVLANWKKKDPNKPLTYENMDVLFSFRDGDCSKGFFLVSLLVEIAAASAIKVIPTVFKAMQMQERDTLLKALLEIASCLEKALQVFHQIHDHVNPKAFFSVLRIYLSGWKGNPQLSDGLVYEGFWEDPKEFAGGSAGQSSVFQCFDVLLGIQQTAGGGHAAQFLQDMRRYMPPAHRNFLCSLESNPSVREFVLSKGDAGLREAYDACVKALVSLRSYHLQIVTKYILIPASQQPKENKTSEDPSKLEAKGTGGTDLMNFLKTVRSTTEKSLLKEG
Chain of von Hippel-Lindau disease tumor suppressor/Indoleamine 2,3-dioxygenase 1 (Homo sapiens) (P40337 whole entry, looked up): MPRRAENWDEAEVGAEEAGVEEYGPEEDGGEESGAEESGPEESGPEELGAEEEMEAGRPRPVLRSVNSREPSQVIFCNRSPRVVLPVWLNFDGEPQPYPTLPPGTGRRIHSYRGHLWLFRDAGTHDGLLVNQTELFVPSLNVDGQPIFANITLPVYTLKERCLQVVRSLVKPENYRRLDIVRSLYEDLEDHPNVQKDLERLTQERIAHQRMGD

The first assay concerns the target von Hippel-Lindau disease tumor suppressor/Indoleamine 2,3-dioxygenase 1 (Homo sapiens) (UniProt P14902+P40337). As to the kind of experiment: Protac activity at IDO1/VHL in IFNgamma-stimulated human U87 cells assessed as IDO1 degradation at 10 uM measured after 24 hrs by Western blotting analysis relative to control. Type of assay: cell-based. A digest of the protocol: (§1)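 U87 GBM cells primed with human IFNγ 50 ng/mL for 24 h, then exposed to PROTAC at 10 μM for 24 h. Lysates run on western blot; IDO1 bands quantified by densitometry and expressed as percent of normalized IDO1 protein level.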
On the technique in general: In western blotting, separated proteins are transferred to a membrane and probed.
For the molecule `Cc1ncsc1-c1ccc(CNC(=O)[C@@H]2C[C@@H](O)CN2C(=O)[C@@H](NCCOCCOc2cc(NC(=O)[C@H](C)[C@H]3CC[C@@H](c4ccnc5ccc(F)cc54)CC3)ccc2Cl)C(C)(C)C)cc1`, the Activity turned out to be 0%.
On the same count and under the same terms, under `Cc1ncsc1-c1ccc(CNC(=O)[C@@H]2C[C@@H](O)CN2C(=O)[C@@H](NC(=O)C2(F)CC2)C(C)(C)C)c(OCCOCCOCCC(=O)N2CCC(Oc3ccc(NC(=O)[C@H](C)[C@H]4CC[C@@H](c5ccnc6ccc(F)cc65)CC4)cc3)CC2)c1` stands 3%; under `Cc1ncsc1-c1ccc(CNC(=O)[C@@H]2C[C@@H](O)CN2C(=O)[C@@H](NC(=O)C2(F)CC2)C(C)(C)C)c(OCCOCCOCCOc2ccc(NC(=O)[C@H](C)[C@H]3CC[C@@H](c4ccnc5ccc(F)cc54)CC3)cc2)c1`, 0%.
For `Cc1ncsc1-c1ccc(CNC(=O)[C@@H]2C[C@@H](O)CN2C(=O)[C@@H](NC(=O)C2(F)CC2)C(C)(C)C)c(OCCCCCCCCCCOc2ccc(NC(=O)[C@H](C)[C@H]3CC[C@@H](c4ccnc5ccc(F)cc54)CC3)cc2)c1`, the Activity was determined as 23%.
Consider `Cc1ncsc1-c1ccc(CNC(=O)[C@@H]2C[C@@H](O)CN2C(=O)[C@@H](NC(=O)C2(F)CC2)C(C)(C)C)c(OCCCCCCCOc2ccc(NC(=O)[C@H](C)[C@H]3CC[C@@H](c4ccnc5ccc(F)cc54)CC3)cc2)c1`, for which the Activity was 41%.
`Cc1ncsc1-c1ccc(CNC(=O)[C@@H]2C[C@@H](O)CN2C(=O)[C@@H](NC(=O)C2(F)CC2)C(C)(C)C)c(OCCOCCOCCOCCOc2cc(NC(=O)[C@H](C)[C@H]3CC[C@@H](c4ccnc5ccc(F)cc54)CC3)ccc2Cl)c1`: the Activity was found to be 0%.
As to `Cc1ncsc1-c1ccc(CNC(=O)[C@@H]2C[C@@H](O)CN2C(=O)[C@@H](NC(=O)C2(F)CC2)C(C)(C)C)c(OCCOCCOCCOCCOCCOCCOc2cc(NC(=O)[C@H](C)[C@H]3CC[C@@H](c4ccnc5ccc(F)cc54)CC3)ccc2Cl)c1`, the Activity turned out to be 0%.
Turning to `Cc1ncsc1-c1ccc(CNC(=O)[C@@H]2C[C@@H](O)CN2C(=O)[C@@H](NC(=O)C2(F)CC2)C(C)(C)C)c(OCCOCCOc2ccc(NC(=O)[C@H](C)[C@H]3CC[C@@H](c4ccnc5ccc(F)cc54)CC3)cc2)c1`, the Activity stood at 39%.
`Cc1ncsc1-c1ccc(CNC(=O)[C@@H]2C[C@@H](O)CN2C(=O)[C@@H](NC(=O)C2(F)CC2)C(C)(C)C)c(OCCCCCCCCCOc2cc(NC(=O)[C@H](C)[C@H]3CC[C@@H](c4ccnc5ccc(F)cc54)CC3)ccc2Cl)c1`: the Activity stood at 90%.
Take `Cc1ncsc1-c1ccc(CNC(=O)[C@@H]2C[C@@H](O)CN2C(=O)[C@@H](NCCOCCOCCOc2cc(NC(=O)[C@H](C)[C@H]3CC[C@@H](c4ccnc5ccc(F)cc54)CC3)ccc2Cl)C(C)(C)C)cc1`: the Activity came out at 0%.
In the case of `Cc1ncsc1-c1ccc(CNC(=O)[C@@H]2C[C@@H](O)CN2C(=O)[C@@H](NCCOCCOCCOCCOCCOc2cc(NC(=O)[C@H](C)[C@H]3CC[C@@H](c4ccnc5ccc(F)cc54)CC3)ccc2Cl)C(C)(C)C)cc1`, the Activity worked out at 0%.
On the same count and under the same terms, for `Cc1ncsc1-c1ccc(CNC(=O)[C@@H]2C[C@@H](O)CN2C(=O)[C@@H](NC(=O)C2(F)CC2)C(C)(C)C)c(OCCOCCOCCOCCOCCOCCOc2ccc(NC(=O)[C@H](C)[C@H]3CC[C@@H](c4ccnc5ccc(F)cc54)CC3)cc2)c1` the value was 27%; for `Cc1ncsc1-c1ccc(CNC(=O)[C@H]2C[C@H](O)CN2C(=O)[C@H](NCCCCCCOc2cc(NC(=O)[C@H](C)[C@H]3CC[C@@H](c4ccnc5ccc(F)cc54)CC3)ccc2Cl)C(C)(C)C)cc1`, 21%.
`Cc1ncsc1-c1ccc(CNC(=O)[C@@H]2C[C@@H](O)CN2C(=O)[C@@H](NCCCCOc2ccc(NC(=O)[C@H](C)[C@H]3CC[C@@H](c4ccnc5ccc(F)cc54)CC3)cc2)C(C)(C)C)cc1`: the Activity was found to be 0%.
As to `Cc1ncsc1-c1ccc(CNC(=O)[C@@H]2C[C@@H](O)CN2C(=O)[C@@H](NCCOCCC(=O)N2CCC(Oc3ccc(NC(=O)[C@H](C)[C@H]4CC[C@@H](c5ccnc6ccc(F)cc65)CC4)cc3)CC2)C(C)(C)C)cc1`, the Activity was 88%.
Consider `Cc1ncsc1-c1ccc(CNC(=O)[C@@H]2C[C@@H](O)CN2C(=O)[C@@H](NCCOCCOCCOCCOc2ccc(NC(=O)[C@H](C)[C@H]3CC[C@@H](c4ccnc5ccc(F)cc54)CC3)cc2)C(C)(C)C)cc1`, for which the Activity worked out at 0%.
As to `Cc1ncsc1-c1ccc(CNC(=O)[C@@H]2C[C@@H](O)CN2C(=O)[C@@H](NC(=O)C2(F)CC2)C(C)(C)C)c(OCCCCOc2ccc(NC(=O)[C@H](C)[C@H]3CC[C@@H](c4ccnc5ccc(F)cc54)CC3)cc2)c1`, the Activity worked out at 10%.
Regarding `Cc1ncsc1-c1ccc(CNC(=O)[C@@H]2C[C@@H](O)CN2C(=O)[C@@H](NCCOCCOCCOCCOCCOCCOc2cccc(NC(=O)[C@H](C)[C@H]3CC[C@@H](c4ccnc5ccc(F)cc54)CC3)c2)C(C)(C)C)cc1`, the Activity is 0%.
For the molecule `Cc1ncsc1-c1ccc(CNC(=O)[C@@H]2C[C@@H](O)CN2C(=O)[C@@H](NCCCCCCCOc2ccc(NC(=O)[C@H](C)[C@H]3CC[C@@H](c4ccnc5ccc(F)cc54)CC3)cc2)C(C)(C)C)cc1`, the Activity came to 0%.
On the same count and under the same terms, under `Cc1ncsc1-c1ccc(CNC(=O)[C@@H]2C[C@@H](O)CN2C(=O)[C@@H](NC(=O)C2(F)CC2)C(C)(C)C)c(OCCOCCOCCOCCOc2ccc(NC(=O)[C@H](C)[C@H]3CC[C@@H](c4ccnc5ccc(F)cc54)CC3)cc2)c1` stands 0%; under `Cc1ncsc1-c1ccc(CNC(=O)[C@@H]2C[C@@H](O)CN2C(=O)[C@@H](NC(=O)C2(F)CC2)C(C)(C)C)c(OCCOCCOc2cc(NC(=O)[C@H](C)[C@H]3CC[C@@H](c4ccnc5ccc(F)cc54)CC3)ccc2Cl)c1`, 23%; under `Cc1ncsc1-c1ccc(CNC(=O)[C@@H]2C[C@@H](O)CN2C(=O)[C@@H](NC(=O)C2(F)CC2)C(C)(C)C)c(OCCCOc2cc(NC(=O)[C@H](C)[C@H]3CC[C@@H](c4ccnc5ccc(F)cc54)CC3)ccc2Cl)c1`, 0%.
Same read-out and setting: for `Cc1ncsc1-c1ccc(CNC(=O)[C@@H]2C[C@@H](O)CN2C(=O)[C@@H](NCCOCCOCCOCCOCCOc2ccc(NC(=O)[C@H](C)[C@H]3CC[C@@H](c4ccnc5ccc(F)cc54)CC3)cc2)C(C)(C)C)cc1` the value was 0%.
Take `Cc1ncsc1-c1ccc(CNC(=O)[C@@H]2C[C@@H](O)CN2C(=O)[C@@H](NC(=O)C2(F)CC2)C(C)(C)C)c(OCCOCCOCCCN2CCC(Oc3ccc(NC(=O)[C@H](C)[C@H]4CC[C@@H](c5ccnc6ccc(F)cc65)CC4)cc3)CC2)c1`: the Activity worked out at 0%.
On the same count and under the same terms, for `Cc1ncsc1-c1ccc(CNC(=O)[C@@H]2C[C@@H](O)CN2C(=O)[C@@H](NC(=O)C2(F)CC2)C(C)(C)C)c(OCCOCCC(=O)N2CC(Oc3ccc(NC(=O)[C@H](C)[C@H]4CC[C@@H](c5ccnc6ccc(F)cc65)CC4)cc3)C2)c1` the value was 20%.

The target of the next assay is Protein cereblon/Indoleamine 2,3-dioxygenase 1 (Homo sapiens, UniProt P14902+Q96SW2). As to the kind of experiment: Protac activity at IDO1/CRBN in IFNgamma-stimulated human U87 cells assessed as IDO1 degradation at 10 uM measured after 24 hrs by Western blotting analysis relative to control. Type of assay: cell-based. A digest of the protocol: as §1
Chain of Protein cereblon/Indoleamine 2,3-dioxygenase 1 (P14902 whole entry, looked up): as the sequence (P14902 whole entry, looked up) above
Chain of Protein cereblon/Indoleamine 2,3-dioxygenase 1 (Q96SW2 whole entry, looked up): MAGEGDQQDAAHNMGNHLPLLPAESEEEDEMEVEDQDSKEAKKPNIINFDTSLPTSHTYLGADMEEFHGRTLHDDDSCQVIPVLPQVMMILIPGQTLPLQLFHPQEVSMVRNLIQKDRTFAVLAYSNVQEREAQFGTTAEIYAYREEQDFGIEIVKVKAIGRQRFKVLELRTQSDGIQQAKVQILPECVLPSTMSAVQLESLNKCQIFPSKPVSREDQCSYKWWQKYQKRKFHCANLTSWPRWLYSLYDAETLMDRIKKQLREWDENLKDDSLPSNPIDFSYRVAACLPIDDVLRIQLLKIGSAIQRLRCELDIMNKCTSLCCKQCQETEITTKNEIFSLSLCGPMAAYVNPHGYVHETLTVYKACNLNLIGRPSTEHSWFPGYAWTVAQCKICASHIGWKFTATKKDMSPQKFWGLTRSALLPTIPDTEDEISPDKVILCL
Take `C[C@@H](C(=O)Nc1ccc(Cl)c(OCCCCCCCCCNC(=O)COc2cccc3c2C(=O)N(C2CCC(=O)NC2=O)C3=O)c1)[C@H]1CC[C@@H](c2ccnc3ccc(F)cc32)CC1` (stereo not given in full): the Activity was determined as 0%.
As to `C[C@@H](C(=O)Nc1ccc(OCCOCCOCCNC(=O)COc2cccc3c2C(=O)N(C2CCC(=O)NC2=O)C3=O)cc1)[C@H]1CC[C@@H](c2ccnc3ccc(F)cc32)CC1` (stereo not given in full), the Activity came out at 47%.
In the case of `C[C@@H](C(=O)Nc1ccc(OCCOCCOCCOCCOCCOCCNc2cccc3c2C(=O)N(C2CCC(=O)NC2=O)C3=O)cc1)[C@H]1CC[C@@H](c2ccnc3ccc(F)cc32)CC1` (stereo not given in full), the Activity was found to be 0%.
With `C[C@@H](C(=O)Nc1ccc(OC2CN(C(=O)CCOCCOCCNc3cccc4c3C(=O)N(C3CCC(=O)NC3=O)C4=O)C2)cc1)[C@H]1CC[C@@H](c2ccnc3ccc(F)cc32)CC1` (stereo not given in full), the Activity turned out to be 94%.
With `C[C@@H](C(=O)Nc1ccc(OCCOCCOCCOCCOCCNc2cccc3c2C(=O)N(C2CCC(=O)NC2=O)C3=O)cc1)[C@H]1CC[C@@H](c2ccnc3ccc(F)cc32)CC1` (stereo not given in full), the Activity was 0%.
Same read-out and setting: for `C[C@@H](C(=O)Nc1ccc(OC2CN(C(=O)CCOCCNC(=O)COc3cccc4c3C(=O)N(C3CCC(=O)NC3=O)C4=O)C2)cc1)[C@H]1CC[C@@H](c2ccnc3ccc(F)cc32)CC1` (stereo not given in full) the value was 86%; for `C[C@@H](C(=O)Nc1ccc(OC2CCN(CCCOCCOCCOc3cccc4c3C(=O)N(C3CCC(=O)NC3=O)C4=O)CC2)cc1)[C@H]1CC[C@@H](c2ccnc3ccc(F)cc32)CC1` (stereo not given in full), 0%.
`C[C@@H](C(=O)Nc1ccc(Cl)c(OCCOCCOc2cccc3c2C(=O)N(C2CCC(=O)NC2=O)C3=O)c1)[C@H]1CC[C@@H](c2ccnc3ccc(F)cc32)CC1` (stereo not given in full): the Activity was 6%.
As for `C[C@@H](C(=O)Nc1ccc(OC2CCN(CCCOCCOc3cccc4c3C(=O)N(C3CCC(=O)NC3=O)C4=O)CC2)cc1)[C@H]1CC[C@@H](c2ccnc3ccc(F)cc32)CC1` (stereo not given in full), the Activity is 0%.
Take `C[C@@H](C(=O)Nc1ccc(Cl)c(OCCCNc2cccc3c2C(=O)N(C2CCC(=O)NC2=O)C3=O)c1)[C@H]1CC[C@@H](c2ccnc3ccc(F)cc32)CC1` (stereo not given in full): the Activity was found to be 36%.
The same measure, in the same setting: under `C[C@@H](C(=O)Nc1ccc(OCCCCCCCCCCNc2cccc3c2C(=O)N(C2CCC(=O)NC2=O)C3=O)cc1)[C@H]1CC[C@@H](c2ccnc3ccc(F)cc32)CC1` (stereo not given in full) stands 0%; under `C[C@@H](C(=O)Nc1ccc(Cl)c(OCCOCCOCCOc2cccc3c2C(=O)N(C2CCC(=O)NC2=O)C3=O)c1)[C@H]1CC[C@@H](c2ccnc3ccc(F)cc32)CC1` (stereo not given in full), 88%.
Consider `C[C@@H](C(=O)Nc1ccc(OCCCCNC(=O)COc2cccc3c2C(=O)N(C2CCC(=O)NC2=O)C3=O)cc1)[C@H]1CC[C@@H](c2ccnc3ccc(F)cc32)CC1` (stereo not given in full), for which the Activity was found to be 10%.
As to `C[C@@H](C(=O)Nc1ccc(OCCCCCCCCCCOc2cccc3c2C(=O)N(C2CCC(=O)NC2=O)C3=O)cc1)[C@H]1CC[C@@H](c2ccnc3ccc(F)cc32)CC1` (stereo not given in full), the Activity turned out to be 0%.
Consider `C[C@@H](C(=O)Nc1ccc(OCCOCCOCCOCCOCCOc2cccc3c2C(=O)N(C2CCC(=O)NC2=O)C3=O)cc1)[C@H]1CC[C@@H](c2ccnc3ccc(F)cc32)CC1` (stereo not given in full), for which the Activity turned out to be 0%.
